ChEMBL document CHEMBL3822384, “2-(3-Methoxyphenyl)quinazoline Derivatives: A New Class of Direct Constitutive Androstane Receptor (CAR) Agonists” (J Med Chem, 2016)
pEC50, pIC50: −log10 of the molar value. Calls of active or inactive are those of the source. The rule behind the calls is not given here.

Assays:
[1] = target: T1, Glucocorticoid receptor (Homo sapiens) (UniProt P04150); experiment: Agonist activity at glucocorticoid receptor (unknown origin)
T1 sequence (whole entry): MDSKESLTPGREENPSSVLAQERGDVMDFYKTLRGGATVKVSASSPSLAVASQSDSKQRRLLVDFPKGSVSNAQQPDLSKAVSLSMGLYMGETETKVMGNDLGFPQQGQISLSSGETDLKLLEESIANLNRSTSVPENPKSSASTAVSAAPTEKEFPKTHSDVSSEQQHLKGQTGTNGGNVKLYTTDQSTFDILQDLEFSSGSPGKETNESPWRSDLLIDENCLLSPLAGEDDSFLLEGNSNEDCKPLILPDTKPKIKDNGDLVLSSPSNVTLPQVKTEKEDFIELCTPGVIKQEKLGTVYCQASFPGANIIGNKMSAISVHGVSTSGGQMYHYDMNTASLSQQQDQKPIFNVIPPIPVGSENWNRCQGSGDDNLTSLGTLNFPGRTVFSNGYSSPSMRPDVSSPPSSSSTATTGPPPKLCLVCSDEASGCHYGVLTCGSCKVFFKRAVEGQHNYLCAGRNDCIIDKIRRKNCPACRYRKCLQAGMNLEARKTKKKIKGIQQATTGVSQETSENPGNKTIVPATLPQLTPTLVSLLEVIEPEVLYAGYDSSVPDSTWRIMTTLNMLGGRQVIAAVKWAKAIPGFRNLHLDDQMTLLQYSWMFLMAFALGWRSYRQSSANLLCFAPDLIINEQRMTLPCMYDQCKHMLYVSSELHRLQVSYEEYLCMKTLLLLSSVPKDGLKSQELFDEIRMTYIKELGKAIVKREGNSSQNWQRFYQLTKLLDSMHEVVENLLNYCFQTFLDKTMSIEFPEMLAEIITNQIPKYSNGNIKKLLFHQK

[2] = target: T2, Vitamin D3 receptor (Homo sapiens) (UniProt P11473); experiment: Agonist activity at VDR in human primary hepatocytes assessed as upregulation of CYP3A4 mRNA expression at 10 uM after 24 hrs by qRT-PCR method; format: cell-based; details: Hepatocyte
T2 sequence (whole entry): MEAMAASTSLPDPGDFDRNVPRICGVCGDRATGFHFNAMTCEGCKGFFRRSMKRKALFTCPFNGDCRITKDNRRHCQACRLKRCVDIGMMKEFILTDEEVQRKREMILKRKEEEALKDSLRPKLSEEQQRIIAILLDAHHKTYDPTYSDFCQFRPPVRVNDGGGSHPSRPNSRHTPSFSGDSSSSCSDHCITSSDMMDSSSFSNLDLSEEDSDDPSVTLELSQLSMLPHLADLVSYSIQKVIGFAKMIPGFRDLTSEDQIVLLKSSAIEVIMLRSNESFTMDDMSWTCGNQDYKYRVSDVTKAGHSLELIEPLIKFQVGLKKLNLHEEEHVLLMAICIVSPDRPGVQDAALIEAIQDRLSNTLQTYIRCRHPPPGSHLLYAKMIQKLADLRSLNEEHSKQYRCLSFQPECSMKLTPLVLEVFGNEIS

[3] = target: T3, Nuclear receptor subfamily 1 group I member 2 (Homo sapiens, UniProt O75469); experiment: Agonist activity at PXR in human primary hepatocytes assessed as upregulation of MDR/ABCB1 mRNA expression at 10 uM after 24 hrs by qRT-PCR method; format: cell-based, Hepatocyte
T3 sequence (O75469 whole entry): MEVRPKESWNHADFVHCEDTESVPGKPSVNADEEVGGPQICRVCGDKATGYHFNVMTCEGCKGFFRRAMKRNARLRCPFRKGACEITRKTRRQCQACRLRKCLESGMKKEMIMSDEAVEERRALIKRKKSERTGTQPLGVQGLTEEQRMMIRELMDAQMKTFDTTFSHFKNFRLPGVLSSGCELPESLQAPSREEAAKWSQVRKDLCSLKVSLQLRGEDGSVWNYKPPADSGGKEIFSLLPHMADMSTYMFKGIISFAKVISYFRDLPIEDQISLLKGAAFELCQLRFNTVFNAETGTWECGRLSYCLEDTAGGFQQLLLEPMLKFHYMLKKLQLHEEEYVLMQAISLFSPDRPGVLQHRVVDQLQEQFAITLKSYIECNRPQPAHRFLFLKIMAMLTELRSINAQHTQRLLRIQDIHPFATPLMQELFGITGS

[4] = target: T2, Vitamin D3 receptor (Homo sapiens); experiment: Agonist activity at VDR in human primary hepatocytes assessed as upregulation of CYP3A5 mRNA expression at 10 uM after 24 hrs by qRT-PCR method; format: cell-based; details: Hepatocyte
[5] = target: T3, Nuclear receptor subfamily 1 group I member 2; experiment: Agonist activity at PXR in human primary hepatocytes assessed as upregulation of UGT1A1 mRNA expression at 10 uM after 24 hrs by qRT-PCR method; format: cell-based, Hepatocyte
[6] = target: T4, Nuclear receptor subfamily 1 group I member 3 (Homo sapiens, UniProt Q14994); experiment: Agonist activity at CAR expressed in human HepG2 cells at 1 to 20 uM after 48 hrs by p(ER6)3-luciferase reporter gene assay; format: cell-based; details: hepg2, 48 h
T4 sequence (Q14994 whole entry): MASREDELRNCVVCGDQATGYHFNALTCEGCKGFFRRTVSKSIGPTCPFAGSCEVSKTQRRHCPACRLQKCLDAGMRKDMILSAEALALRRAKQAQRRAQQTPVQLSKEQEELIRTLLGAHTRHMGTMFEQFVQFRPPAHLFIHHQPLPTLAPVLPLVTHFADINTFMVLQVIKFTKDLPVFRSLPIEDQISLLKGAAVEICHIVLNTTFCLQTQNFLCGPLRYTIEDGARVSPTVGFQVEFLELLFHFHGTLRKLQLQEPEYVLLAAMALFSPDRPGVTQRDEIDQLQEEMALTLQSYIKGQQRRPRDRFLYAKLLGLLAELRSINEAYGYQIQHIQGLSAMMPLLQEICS
Method in brief: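 HepG2 cells transiently co-transfected with p(ER6)3-luc reporter, wild-type CAR expression vector and pRL-TK normalization plasmid; after 24 h stabilization, treated with compounds or vehicle (DMSO 0.1%, v/v) for 48 h. Firefly and Renilla luciferase read; fold change versus vehicle (set to 1), means ± SD of triplicates from a representative experiment.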

Cytochrome P450 3A4 = Cytochrome P450 3A4 (Homo sapiens, UniProt P08684); experiment: Inhibition of recombinant human CYP3A4 by P450-Glo luminescence assay; format: ADME; details: for pIC50: read-out: IC50
CAR3 (NR1I3) = CAR3 (NR1I3) (Homo sapiens, UniProt Q14994, WILDTYPEORMUTANTINASSAY1587668); experiment: (§1) Agonist activity at human CAR3 expressed in African green monkey COS-1 cells cotransfected with RXRalpha after 24 hrs by CYP2B6-luciferase reporter gene assay; format: cell-based; details: human, COS-1 cells expressing human CAR3 and RXRalpha; read-out: Imax
Method in brief: (§2)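 COS-1 cells co-transfected with CYP2B6-luc, low-constitutive-activity CAR3 variant, RXRα (100 ng/well) and pRL-TK; after 24 h stabilization, compound or DMSO (0.1%, v/v) for 24 h. Firefly luciferase normalized to Renilla; fold change relative to vehicle (set to 1), means of three independent experiments.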

[7] = target: Nuclear receptor subfamily 1 group I member 3 (Homo sapiens, UniProt Q14994); experiment: as §1; format: cell-based; details: for pEC50: cos-1; for Activity: human, cos-1, 24 h; method in brief: as §2

Chain of Cytochrome P450 3A4 (P08684 whole entry): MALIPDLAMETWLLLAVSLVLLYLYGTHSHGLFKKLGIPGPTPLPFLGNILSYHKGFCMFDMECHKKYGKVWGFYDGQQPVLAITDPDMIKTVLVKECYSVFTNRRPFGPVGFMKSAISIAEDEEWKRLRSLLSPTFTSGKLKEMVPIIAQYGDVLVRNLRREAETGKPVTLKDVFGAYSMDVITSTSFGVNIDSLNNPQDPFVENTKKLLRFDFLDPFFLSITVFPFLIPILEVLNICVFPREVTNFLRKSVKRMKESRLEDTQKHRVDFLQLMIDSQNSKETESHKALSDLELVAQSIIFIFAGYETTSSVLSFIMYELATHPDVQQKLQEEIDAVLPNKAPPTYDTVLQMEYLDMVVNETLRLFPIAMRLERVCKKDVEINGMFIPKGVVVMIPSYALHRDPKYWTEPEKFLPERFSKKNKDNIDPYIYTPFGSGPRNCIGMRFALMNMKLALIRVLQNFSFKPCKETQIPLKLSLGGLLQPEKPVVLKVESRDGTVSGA

SMILES: COc1cccc(-c2nc(SC)c3ccccc3n2)c1
- Activity [1]: inactive
- Activity [2]: Active
- Activity [3]: Active
- Activity [4]: Active
- Activity [5]: Active
- Activity [6]: Active
- pIC50 (Cytochrome P450 3A4): 4.64
- Emax at 24 h (CAR3 (NR1I3)): 158%
- pEC50 [7]: 5.39
- Activity [7]: Dose-dependent effect

SMILES: COc1cccc(-c2nc(OC)c3ccccc3n2)c1
- Activity [1]: inactive
- Activity [2]: Active
- Activity [3]: Active
- Activity [4]: Active
- Activity [5]: Active
- Activity [6]: Active
- pIC50 (Cytochrome P450 3A4): 4.89
- Emax at 24 h (CAR3 (NR1I3)): 462%
- pEC50 [7]: 5.31
- Activity [7]: Dose-dependent effect

SMILES: COc1cccc(-c2nc3ccccc3c(=S)[nH]2)c1
- Activity [1]: inactive
- Activity [2]: Active
- Activity [3]: Active
- Activity [4]: Active
- Activity [5]: Active
- Activity [6]: Active
- IC50 (Cytochrome P450 3A4): Not Active
- Emax at 24 h (CAR3 (NR1I3)): 333%
- pEC50 [7]: 5.21
- Activity [7]: Dose-dependent effect
